test system: E. coli UTI89 capsule, orcinol OD572; assay: surface polysaccharide capsule reduction in UPEC – orcinol colorimetric, UTI89 strain, 100 µM, orthogonal assay, confirmation (AID 504733); conditions: at 100 µM; stronger effect = lower value
How it was run: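 Test system: Uropathogenic E. coli UTI89 or its capsule-export mutant ΔkpsM | Doses: One 100 µM compound dose | Timing: Hydrolysis step 1 h, 80 °C, pH 2 | Technique: Orcinol colour at OD 572 nm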

Compared with `COc1ccc2nc(NC(=O)c3ccc(Br)s3)sc2c1`, `O=C(Nc1ccncc1)c1ccc2ncsc2c1` is lower in capsule formation: 24.5% for the first, 19.1% for the second.

Compared with `CCOc1ccc(-c2cc(NC(=O)c3c(F)cccc3F)c(C(=O)O)s2)cc1`, `O=C(NCc1cc([N+](=O)[O-])ccc1O)c1cccnc1Sc1ccccc1Cl` is higher in capsule formation: 9.04% for the first, 18.6% for the second.

Compared with `O=C(ONc1ccc(N=NC(=O)c2ccccc2O)cc1)c1ccccc1`, `CC1=NN2C(=N)/C(=C\c3ccc(SCc4ccco4)o3)C(=O)N=C2S1` is higher in capsule formation: 16% for the first, 20.2% for the second.

— PubChem BioAssay AID504733 (Southern Research Specialized Biocontainment Screening …, 2011)
